Measurements as given in PMC5693322 (Blood, 2017).

How the values were obtained:
[1] = molecular target: T1, ACVR1 (ALK2) (Homo sapiens, UniProt Q04771); experiment: SelectScreen LanthaScreen Eu Kinase Binding Assay
T1 sequence (Q04771 21-509): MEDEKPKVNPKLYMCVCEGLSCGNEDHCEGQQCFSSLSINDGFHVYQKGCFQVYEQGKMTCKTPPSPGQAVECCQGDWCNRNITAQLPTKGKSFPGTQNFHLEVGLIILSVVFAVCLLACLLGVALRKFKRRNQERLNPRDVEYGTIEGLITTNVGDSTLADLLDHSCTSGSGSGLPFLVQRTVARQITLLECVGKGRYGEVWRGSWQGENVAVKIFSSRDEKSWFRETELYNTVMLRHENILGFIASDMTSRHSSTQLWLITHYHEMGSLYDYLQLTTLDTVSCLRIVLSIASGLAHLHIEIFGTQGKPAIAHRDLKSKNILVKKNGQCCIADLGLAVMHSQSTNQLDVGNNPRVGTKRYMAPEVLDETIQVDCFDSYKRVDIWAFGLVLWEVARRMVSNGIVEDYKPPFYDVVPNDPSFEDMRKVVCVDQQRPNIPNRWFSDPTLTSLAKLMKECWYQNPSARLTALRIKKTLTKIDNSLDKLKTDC

[2] = tested on: patients; settings: clinical studies ref 18, 20; cited from earlier work
[3] = tested on: IL-6-pSTAT3 in HepG2 cells; experiment: IL-6-induced phosphorylation of STAT3 in HepG2 cells, western blot; assay type: cell-based; settings: HepG2, 10 ng/mL IL-6 20 min
How it was run: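 Western blot for pSTAT3 in HepG2 cells (EMEM, 10% FCS, 1% penicillin/streptomycin) after 20 min of 10 ng/mL IL-6, with test compound present. β-actin served as loading control. Values are percent of pSTAT3 induction relative to vehicle-treated cells, n = 2, mean ± SEM.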

[4] = tested on: BMP6-pSMAD1/5/8 in HepG2 cells; experiment: BMP6-induced phosphorylation of SMAD1/5/8 in HepG2 cells, western blot; assay type: cell-based; settings: HepG2, 10 ng/mL BMP6 30 min, cpd added 2 hours before
How it was run: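 HepG2 cells were grown in EMEM with 10% FCS and 1% penicillin/streptomycin. Test compound was added 2 h before stimulation with BMP6 (10 ng/mL, 30 min). pSMAD1/5/8 was detected by western blot with HRP secondary antibodies, using β-actin as loading control. Results are percent of pSMAD1/5/8 induction normalized to vehicle-treated cells, n = 5, mean ± SEM.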

[5] = tested on: FPN1 protein in RAW 264.7 cells; assay type: cell-based, murine; settings: RAW 264.7, FeCl3 50 μM 20 h, hepcidin 1 μg/mL + MMB 10 nM-1 μM 6 h
How it was run: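 RAW 264.7 cells were cultured in DMEM with 10% FCS, 1% penicillin/streptomycin and 2 mM glutamine at 37°C and 5% CO2. FeCl3 (50 μM, 20 h) induced FPN1. Cells then received hepcidin (1 μg/mL) alone or with test compound (10, 100, 500 nM, 1 μM) for another 6 h. Untreated cells were controls. FPN1 was measured by western blot and densitometry, normalized to β-actin, n = 3 per group.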

[6] = tested on: healthy rats; experiment: MMB treatment of healthy rats; assay type: in vivo, rat
[7] = tested on: ACD rats; experiment: PG-APS-induced rat model of anemia of chronic disease; assay type: in vivo
How it was run: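 Female Lewis rats on standard diet (180 mg iron/kg) were made anemic by intraperitoneal PG-APS. From 2 weeks after PG-APS they received test compound 25 mg/kg or vehicle once daily for 3 days up to 21 days. Hb and RBC were counted on a Vet-ABC analyzer. Serum iron was measured by QuantiChrom kit. Spleen FPN1 was measured by western blot (n = 4). Liver Inhibin BB mRNA was measured by TaqMan RT-PCR on 4 μg of guanidinium-phenol-extracted RNA. Time points were compared by unpaired t test.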

[8] = healthy rats, 5, 10 or 25 mg/kg
[9] = healthy rats, any MMB dose, 3 days
[10] = ACD rats, 25 mg/kg once daily, days 14 and 21, vs vehicle
[11] = ACD rats, 5, 10 or 25 mg/kg for 3 days, hepatic nuclear extracts
[12] = ACD rats, 5, 10 or 25 mg/kg once daily for 3 days
[13] = ACD rats, 5, 10 or 25 mg/kg, 3 weeks, FACS

## N#CC[C@H](C1CCCC1)n1cc(-c2ncnc3[nH]ccc23)cn1 [RUX, ruxolitinib, reference compound]
[1]; ACVR1/ALK2, BMPR1a/ALK3 and TGFBR1/ALK5 assays
  inhibitory activity in type I BMPR kinase / TGFBR1 binding assays: no relevant inhibitory activity
[2]
  patients who experienced grade 3 or 4 anemia: 45.2%
[3]
  inhibition of IL-6-pSTAT3 signaling: blocked
[4]
  inhibition of BMP6-pSMAD1/5/8 signaling: not BMP6-pSMAD1/5/8

## N#CCNC(=O)c1ccc(-c2ccnc(Nc3ccc(N4CCOCC4)cc3)n2)cc1 [MMB, momelotinib]
[1]
  IC50: 8.4 nM
[5]
  effect on FPN1 protein expression in presence of hepcidin: no effect
[2]
  patients who experienced grade 3 or 4 anemia: 3%
[3]
  inhibition of IL-6-pSTAT3 signaling: inhibited
[6]; [8]
  erythropoietic / circulating iron effects in healthy rats: did not induce any of these effects
  pSMAD1/5/8 protein levels: not affected
  pSTAT3 protein levels: not affected
[6]; [9]
  FPN1 protein levels in the spleen: no changes
  Hamp mRNA expression in the liver: no changes
  serum iron levels: no changes
[4]
  inhibition of BMP6-pSMAD1/5/8 signaling: inhibited
[7]; ACD rats, 25 mg/kg once daily
  mean corpuscular Hb: increase
  mean corpuscular volume: increase
  neutrophil count: reductions
  white blood cell count: reductions
[7]; [10]
  Hb concentrations: significant increase
  RBC count: significant increase
[7]; ACD rats, 25 mg/kg, 3 days
  FPN1 expression in the spleen: increase
  ferritin protein levels in the spleen: decreased
[7]; ACD rats, 25 mg/kg, up to 21 days
  circulating iron concentrations: increase
[7]; ACD rats, 5, 10 or 25 mg/kg for 3 days
  Inhibin BB mRNA levels in the liver: decreased
[7]; [11]
  pSMAD1/5/8 in the livers: dose-dependent reduction
  pSTAT3 in the livers: dose-dependent reduction
[7]; [12]
  liver Hamp mRNA expression: reduced
  serum hepcidin levels: dose-dependent decrease
  serum iron: dose-dependent increase
[7]; [13]
  numbers of mature RBCs in bone marrow: dose-dependent increase
  numbers of reticulocytes in bone marrow: dose-dependent increase
[7]; ACD rats, 3 days, especially at 25 mg/kg
  splenic IL-6 cytokine mRNA levels: modulated
